15 compounds from ChEMBL document CHEMBL1137500, “Inhibitors of type III secretion in Yersinia: design, synthesis and multivariate QSAR of 2-arylsulfonylamino-benzanilides” (Bioorg Med Chem, 2007) can be followed below.

Assay [1] deals with Yersinia pseudotuberculosis. Description: Effect on T3S in Yersinia pseudotuberculosis 3 pIB29 assessed as inhibition of light emission at 50 uM by luciferase reporter gene assay. The procedure, abridged:
(§1)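 Strain YPIII-pIB29 (yopE-luxAB transcriptional fusion, lacking YopH), grown overnight at ambient temperature in BHI with 5 mM EGTA and 20 mM MgCl2 to deplete calcium, then adjusted to OD600 0.15-0.25. Compounds in DMSO (≤1% final) at 100, 50, 20 or 10 µM final, in triplicate. Plates shaken 1 h at ambient temperature, then 2 h at 37 °C. Decanal added within 30 min and luminescence read at once. Result is % inhibition of light versus control.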
(In general: Reporter assays use an easily measured gene product as a stand-in for the process of interest.)

The test system of assay [2] is Yersinia pseudotuberculosis. Description: Effect on T3S in Yersinia pseudotuberculosis 3 pIB29 assessed as inhibition of light emission at 10 uM by luciferase reporter gene assay. The procedure, abridged:
as §1

Assay [3] has as its system Yersinia pseudotuberculosis. Briefly: Growth inhibition of Yersinia pseudotuberculosis. It counts as functional, organism-based. In a few lines:
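Wild-type YPIII-pIB102 diluted to OD600 0.05-0.1 in BHI with 2.5 mM CaCl2. Grown at 37 °C with shaking, with compound at 10, 20, 50 or 100 µM. Absorbance read at 600 nm periodically, or at 595 nm hourly, over six hours and compared with the control growth curve.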

The subject of assay [4] is Yersinia pseudotuberculosis. Description: Effect on T3S in Yersinia pseudotuberculosis 3 pIB29 assessed as inhibition of light emission at 20 uM by luciferase reporter gene assay. In a few lines:
as §1

The test system of assay [5] is Yersinia pseudotuberculosis. Briefly: Effect on T3S in Yersinia pseudotuberculosis 3 pIB29 assessed as inhibition of light emission at 100 uM by luciferase reporter gene assay. In a few lines: as §1

Structures are written as SMILES. Activity calls are given as the source filed them. No cut-off for these calls is given here.

What is called inhibition is the relative decrease from the control value, in per cent. With `O=C(Nc1ccc(F)c(F)c1)c1ccc(Cl)cc1NS(=O)(=O)c1cccc2nsnc12`, the inhibition came to 50% in assay [1], 9% in assay [2], 17% in assay [4] and 63% in assay [5]. The outcome in assay [3] was inactive.
The corresponding values for `O=C(Nc1ccc(Cl)c(Cl)c1)c1cc(Cl)ccc1NS(=O)(=O)c1ccccc1` are 73%, 58%, 70%, 70% and “inactive”.
The corresponding values for `O=C(Nc1cccc(Cl)c1)c1cc(Cl)ccc1NS(=O)(=O)c1cccc2nsnc12` are 47%, 3%, 13%, 55% and “inactive”.
On to `O=C(Nc1ccc(F)c(Cl)c1)c1cc(Cl)ccc1NS(=O)(=O)c1ccc(Cl)c(Cl)c1`, for which the result in assay [3] was inactive.
In the case of `O=C(Nc1ccc(Cl)c(Cl)c1)c1cc(F)c(F)cc1NS(=O)(=O)c1cccc2nsnc12`, the inhibition in assay [1] came to 66%; in assay [2] it was 9%; in assay [4] it was 39%; in assay [5] it was 80%. Also, the result in assay [3] was inactive.
The corresponding values for `CN(C)c1ccc(NC(=O)c2cc(Cl)ccc2NS(=O)(=O)c2cccc([N+](=O)[O-])c2)cc1` are 8%, 3%, 4%, 7% and “inactive”.
With `CC(=O)c1ccc(S(=O)(=O)Nc2cc(Cl)ccc2C(=O)Nc2ccc(F)c(Cl)c2)cc1`, the inhibition in assay [1] came out at 70%; in assay [2] it was 11%; in assay [4], 33%; in assay [5] it was 72%. Also, the result in assay [3] was inactive.
On to `COc1ccc(NC(=O)c2ccc(Cl)cc2NS(=O)(=O)c2cccc(F)c2)cc1`, for which the inhibition came out at 32% in assay [1], 5% in assay [2], 9% in assay [4] and 51% in assay [5]. Further, the result in assay [3] was inactive.
The corresponding values for `O=C(Nc1ccc(F)c(F)c1)c1cc(F)c(F)cc1NS(=O)(=O)c1cccc([N+](=O)[O-])c1` are 23%, -2%, 2%, 49% and “inactive”.
The corresponding values for `O=C(Nc1ccc2cccnc2c1)c1cc(Cl)ccc1NS(=O)(=O)c1ccc(Cl)c(Cl)c1` are 59%, 18%, 51%, 52% and “inactive”.
The corresponding values for `O=C(Nc1ccc(Cl)c(Cl)c1)c1ccc(Cl)cc1NS(=O)(=O)c1cccc2nsnc12` are 71%, 35%, 61%, 68% and “inactive”.
Regarding `O=C(Nc1ccc2cccnc2c1)c1cc(Cl)ccc1NS(=O)(=O)c1ccccc1`, the inhibition in assay [1] stood at 7%; in assay [2], 0%; in assay [4] it was 2%; in assay [5], 10%. In assay [3], the outcome was inactive.
Consider `O=C(Nc1ccc(Cl)c(Cl)c1)c1ccccc1NS(=O)(=O)c1cccc2nsnc12`, for which the inhibition in assay [1] is 11%; in assay [2] it was 5%; in assay [4], 10%; in assay [5] it was 13%. The outcome in assay [3] was inactive.
Turning to `O=C(Nc1ccccc1)c1cc(Cl)ccc1NS(=O)(=O)c1cccc2nsnc12`, the inhibition in assay [1] is 9%; in assay [2], -2%; in assay [4] it was 1%; in assay [5], 20%. Besides, the result in assay [3] was inactive.
Take `O=C(Nc1ccc(F)cc1)c1ccc(Cl)cc1NS(=O)(=O)c1ccc(Cl)c(Cl)c1`: in assay [3], the outcome was inactive.
